{"data": "Assay results from different studies", "target": "Mitogen-activated protein kinase kinase kinase kinase 2 (MAP4K2, Homo sapiens, UniProt Q12851)", "Sequence (Q12851 1-820, as in one of the studies)": "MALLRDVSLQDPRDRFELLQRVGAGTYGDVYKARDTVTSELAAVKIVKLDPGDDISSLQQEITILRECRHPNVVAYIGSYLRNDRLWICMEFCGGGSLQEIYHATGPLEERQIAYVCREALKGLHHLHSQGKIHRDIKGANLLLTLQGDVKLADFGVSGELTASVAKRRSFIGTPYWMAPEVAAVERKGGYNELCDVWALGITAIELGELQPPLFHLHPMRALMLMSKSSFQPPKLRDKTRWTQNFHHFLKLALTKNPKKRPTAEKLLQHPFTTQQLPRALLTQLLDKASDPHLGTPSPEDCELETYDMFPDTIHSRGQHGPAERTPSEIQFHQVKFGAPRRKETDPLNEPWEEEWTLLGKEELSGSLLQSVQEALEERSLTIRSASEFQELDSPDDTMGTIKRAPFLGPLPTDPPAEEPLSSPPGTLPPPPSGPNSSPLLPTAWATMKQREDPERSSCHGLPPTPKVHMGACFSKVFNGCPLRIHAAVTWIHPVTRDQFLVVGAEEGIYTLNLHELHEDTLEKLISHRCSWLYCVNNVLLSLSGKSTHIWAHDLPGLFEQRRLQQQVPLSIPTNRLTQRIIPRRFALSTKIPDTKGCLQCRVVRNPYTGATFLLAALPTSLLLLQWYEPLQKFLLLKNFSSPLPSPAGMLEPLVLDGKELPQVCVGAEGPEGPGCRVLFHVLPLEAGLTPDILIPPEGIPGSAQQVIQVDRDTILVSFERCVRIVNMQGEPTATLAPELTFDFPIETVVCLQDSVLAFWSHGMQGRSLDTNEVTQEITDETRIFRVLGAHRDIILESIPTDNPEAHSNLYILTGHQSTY", "note": "Protocols differ between the studies behind these lines."}
{"Structure (SMILES)": "Cn1cncc1[C@@](O)(COc1ccc(C#N)cc1-c1ccc(OC(F)(F)F)cc1)c1ccc(C#N)cc1", "test": "cell-free assay, competition with immobilised ligand", "setting": "1 µM", "endpoint": "remaining binding", "value": "100%"}
{"Structure (SMILES)": "COc1cc(Nc2ncc(F)c(Nc3ccc4c(n3)NC(=O)C(C)(C)O4)n2)cc(OC)c1OC", "test": "binding, competition with immobilised ligand", "setting": "10 µM", "endpoint": "inhibition", "value": "85%"}
{"Structure (SMILES)": "CC(C)(C)c1cc(C=C(C#N)C#N)cc(Br)c1O", "test": "enzyme activity, inhibitor", "setting": "0.5 µM", "endpoint": "remaining activity", "value": "113%"}
{"Structure (SMILES)": "Cc1nn(C)cc1-c1nc2c(N3CCN(Cc4ccc(Cl)cc4)CC3)c(Cl)cnc2[nH]1", "test": "binding, competition with immobilised ligand", "setting": "1 µM", "endpoint": "remaining binding", "value": "85%"}
{"Structure (SMILES)": "Cn1cc(-c2cc(F)cc(N3CCn4c(cc5c4CCCC5)C3=O)c2CO)cc(Nc2ccc(N3CCN(C4COC4)CC3)cn2)c1=O", "test": "enzyme activity, inhibitor", "setting": "0.1 µM", "endpoint": "inhibition", "value": "2%"}
{"Structure (SMILES)": "N#CC1(c2ccccn2)CCN(Cc2cc(C(=O)O)c(=O)n3ccccc23)CC1", "test": "cell-free assay, competition with immobilised ligand", "setting": "1 µM", "endpoint": "remaining binding", "value": "81%"}
{"Structure (SMILES)": "COc1ncccc1-c1cnn2ccc(N3CCN(C(=O)OC(C)C)CC3)nc12", "test": "binding, competition with immobilised ligand", "setting": "1 µM", "endpoint": "remaining binding", "value": "65%"}
{"Structure (SMILES)": "O=c1[nH]c2ccccc2n1C1CCN(Cc2ccc(-c3[nH]c4cc5ncnc5cc4nc3-c3ccccc3)cc2)CC1", "test": "cell-free assay", "setting": "0.5 µM", "endpoint": "remaining signal", "value": "105%"}
{"Structure (SMILES)": "Nc1ncc(-c2nc(N3CCOCC3)nc(N3CCOCC3)n2)c(C(F)F)n1", "test": "binding, competition with immobilised ligand", "setting": "10 µM", "endpoint": "remaining binding", "value": "78%"}
